According to ChEMBL document CHEMBL4732112, “Synthesis and in vitro evaluation of novel spiroketopyrazoles as acetyl-CoA carboxylase inhibitors and potential antitumor agents” (Eur J Med Chem, 2021):

Tested on: not listed separately
Test: Cytotoxicity against HUVEC assessed as cell viability at 100 uM after 72 hrs by MTT assay relative to control
Type: cell-based
Conditions: human, HUVEC cells, read-out: Activity
Method in brief: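 HUVEC kept in RPMI 1640 with 10% FBS at 37 °C, 5% CO2. Seeded at 3×10^3 per well and treated at 100 µM for 72 h after 24 h attachment. Viability by MTT with absorbance at 550 nm, as percent of control. Mean ± SD, n=3.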

SMILES	viability at 72 h, 100 µM
CC(C)(C)n1cc2c(n1)C(=O)CC1(CCN(C(=O)c3ccc4[nH]ncc4c3)CC1)O2	101%
CC(C)(C)n1cc2c(n1)C(=O)CC1(CCN(C(=O)c3cc(-c4ccc(Br)cc4)nc4ccccc34)CC1)O2	84.1%
Cc1ccccc1-c1cc(C(=O)N2CCC3(CC2)CC(=O)c2nn(C(C)(C)C)cc2O3)c2ccccc2n1	38.6%
CC(C)(C)n1cc2c(n1)C(=O)CC1(CCN(C(=O)c3cc(-c4ccccc4)nc4ccccc34)CC1)O2	97.3%
Cc1cc(C(=O)N2CCC3(CC2)CC(=O)c2nn(C(C)(C)C)cc2O3)c2ccccc2n1	101%
CC(C)(C)n1cc2c(n1)C(=O)CC1(CCN(C(=O)c3cc(N4CCNCC4)nc4ccccc34)CC1)O2	102%
COc1cccc2c1C(=O)c1c(O)c3c(c(O)c1C2=O)C[C@@](O)(C(=O)CO)C[C@@H]3O[C@H]1C[C@H](N)[C@H](O)[C@H](C)O1 [DOXORUBICIN]	14.4%
COc1ccc(-c2cc(C(=O)N3CCC4(CC3)CC(=O)c3nn(C(C)(C)C)cc3O4)c3ccccc3n2)cc1OC	93.7%
COc1cc(C(=O)N2CCC3(CC2)CC(=O)c2nn(C(C)(C)C)cc2O3)c2ccccc2n1	98.6%
CN1CCN(c2cc(C(=O)N3CCC4(CC3)CC(=O)c3nn(C(C)(C)C)cc3O4)c3ccccc3n2)CC1	93.5%
CN(C)c1ccc(-c2cc(C(=O)N3CCC4(CC3)CC(=O)c3nn(C(C)(C)C)cc3O4)c3ccccc3n2)cc1	91.3%

Tested on: HepG2
Test: Antiproliferative activity against human HepG2 cells assessed as cell growth inhibition after 72 hrs by MTT assay
Type: functional, cell-based
Conditions: HepG2, 72 h
Method in brief: (§1)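 HepG2, A549 or MDA-MB-231 cells grown in DMEM with 10% FBS and penicillin/streptomycin at 37 °C, 5% CO2. Seeded at 3×10^3 per well, left 24 h, then exposed to a range of concentrations for 72 h. MTT added for 4 h, formazan dissolved in DMSO, absorbance read at 550 nm. Mean ± SD, n=3.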

SMILES	IC50
CC(C)(C)n1cc2c(n1)C(=O)CC1(CCN(C(=O)c3ccc4[nH]ncc4c3)CC1)O2	1880 nM
COc1cccc2c1C(=O)c1c(O)c3c(c(O)c1C2=O)C[C@@](O)(C(=O)CO)C[C@@H]3O[C@H]1C[C@H](N)[C@H](O)[C@H](C)O1 [DOXORUBICIN]	690 nM
COc1ccc(-c2cc(C(=O)N3CCC4(CC3)CC(=O)c3nn(C(C)(C)C)cc3O4)c3ccccc3n2)cc1OC	1560 nM
CN(C)c1ccc(-c2cc(C(=O)N3CCC4(CC3)CC(=O)c3nn(C(C)(C)C)cc3O4)c3ccccc3n2)cc1	1730 nM

More lines, now with the values ahead:

IC50	SMILES
820 nM	CC(C)(C)n1cc2c(n1)C(=O)CC1(CCN(C(=O)c3cc(-c4ccc(Br)cc4)nc4ccccc34)CC1)O2
> 10000 nM	Cc1ccccc1-c1cc(C(=O)N2CCC3(CC2)CC(=O)c2nn(C(C)(C)C)cc2O3)c2ccccc2n1
2110 nM	CC(C)(C)n1cc2c(n1)C(=O)CC1(CCN(C(=O)c3cc(-c4ccccc4)nc4ccccc34)CC1)O2
9480 nM	Cc1cc(C(=O)N2CCC3(CC2)CC(=O)c2nn(C(C)(C)C)cc2O3)c2ccccc2n1
8570 nM	CC(C)(C)n1cc2c(n1)C(=O)CC1(CCN(C(=O)c3cc(N4CCNCC4)nc4ccccc34)CC1)O2
> 10000 nM	COc1cc(C(=O)N2CCC3(CC2)CC(=O)c2nn(C(C)(C)C)cc2O3)c2ccccc2n1
9550 nM	CN1CCN(c2cc(C(=O)N3CCC4(CC3)CC(=O)c3nn(C(C)(C)C)cc3O4)c3ccccc3n2)CC1

Target: T1, Acetyl-CoA carboxylase 1 (Homo sapiens, UniProt Q13085)
Test: Inhibition of recombinant human C-terminal His-tagged ACC1 (1 to 2383 residues) expressed in baculovirus infected Sf9 insect cells at 0.1 uM preincubated for 15 mins followed by substrate addition and measured after 60 mins by ADP-glo luminescence assay relative to control
Conditions: not given

SMILES	inhibition
CC(C)(C)n1cc2c(n1)C(=O)CC1(CCN(C(=O)c3ccc4[nH]ncc4c3)CC1)O2	82.5%
COc1ccc(-c2cc(C(=O)N3CCC4(CC3)CC(=O)c3nn(C(C)(C)C)cc3O4)c3ccccc3n2)cc1OC	95.6%
CN(C)c1ccc(-c2cc(C(=O)N3CCC4(CC3)CC(=O)c3nn(C(C)(C)C)cc3O4)c3ccccc3n2)cc1	96.4%

More lines, now with the values ahead:

inhibition	SMILES
93.2%	CC(C)(C)n1cc2c(n1)C(=O)CC1(CCN(C(=O)c3cc(-c4ccc(Br)cc4)nc4ccccc34)CC1)O2
41.8%	Cc1ccccc1-c1cc(C(=O)N2CCC3(CC2)CC(=O)c2nn(C(C)(C)C)cc2O3)c2ccccc2n1
90.5%	CC(C)(C)n1cc2c(n1)C(=O)CC1(CCN(C(=O)c3cc(-c4ccccc4)nc4ccccc34)CC1)O2
55%	Cc1cc(C(=O)N2CCC3(CC2)CC(=O)c2nn(C(C)(C)C)cc2O3)c2ccccc2n1
59.6%	CC(C)(C)n1cc2c(n1)C(=O)CC1(CCN(C(=O)c3cc(N4CCNCC4)nc4ccccc34)CC1)O2
36.7%	COc1cc(C(=O)N2CCC3(CC2)CC(=O)c2nn(C(C)(C)C)cc2O3)c2ccccc2n1
52.8%	CN1CCN(c2cc(C(=O)N3CCC4(CC3)CC(=O)c3nn(C(C)(C)C)cc3O4)c3ccccc3n2)CC1

Tested on: MDA-MB-231
Test: Antiproliferative activity against human MDA-MB-231 cells assessed as cell growth inhibition after 72 hrs by MTT assay
Type: functional, cell-based
Conditions: MDA-MB-231, 72 h
Method in brief: as §1

SMILES	IC50
CC(C)(C)n1cc2c(n1)C(=O)CC1(CCN(C(=O)c3ccc4[nH]ncc4c3)CC1)O2	5930 nM
COc1ccc(-c2cc(C(=O)N3CCC4(CC3)CC(=O)c3nn(C(C)(C)C)cc3O4)c3ccccc3n2)cc1OC	7130 nM
CN(C)c1ccc(-c2cc(C(=O)N3CCC4(CC3)CC(=O)c3nn(C(C)(C)C)cc3O4)c3ccccc3n2)cc1	> 10000 nM

Now from value to molecule:

IC50	SMILES
> 10000 nM	CC(C)(C)n1cc2c(n1)C(=O)CC1(CCN(C(=O)c3cc(-c4ccc(Br)cc4)nc4ccccc34)CC1)O2
> 10000 nM	Cc1ccccc1-c1cc(C(=O)N2CCC3(CC2)CC(=O)c2nn(C(C)(C)C)cc2O3)c2ccccc2n1
> 10000 nM	CC(C)(C)n1cc2c(n1)C(=O)CC1(CCN(C(=O)c3cc(-c4ccccc4)nc4ccccc34)CC1)O2
4860 nM	Cc1cc(C(=O)N2CCC3(CC2)CC(=O)c2nn(C(C)(C)C)cc2O3)c2ccccc2n1
4200 nM	CC(C)(C)n1cc2c(n1)C(=O)CC1(CCN(C(=O)c3cc(N4CCNCC4)nc4ccccc34)CC1)O2
> 10000 nM	COc1cc(C(=O)N2CCC3(CC2)CC(=O)c2nn(C(C)(C)C)cc2O3)c2ccccc2n1
8130 nM	CN1CCN(c2cc(C(=O)N3CCC4(CC3)CC(=O)c3nn(C(C)(C)C)cc3O4)c3ccccc3n2)CC1

Tested on: A549
Test: Antiproliferative activity against human A549 cells assessed as cell growth inhibition after 72 hrs by MTT assay
Type: functional, cell-based
Conditions: A549, 72 h
Method in brief: as §1

SMILES	IC50
CC(C)(C)n1cc2c(n1)C(=O)CC1(CCN(C(=O)c3ccc4[nH]ncc4c3)CC1)O2	3520 nM
COc1cccc2c1C(=O)c1c(O)c3c(c(O)c1C2=O)C[C@@](O)(C(=O)CO)C[C@@H]3O[C@H]1C[C@H](N)[C@H](O)[C@H](C)O1 [DOXORUBICIN]	590 nM
COc1ccc(-c2cc(C(=O)N3CCC4(CC3)CC(=O)c3nn(C(C)(C)C)cc3O4)c3ccccc3n2)cc1OC	2030 nM
CN(C)c1ccc(-c2cc(C(=O)N3CCC4(CC3)CC(=O)c3nn(C(C)(C)C)cc3O4)c3ccccc3n2)cc1	1150 nM

Further lines, results first:

IC50	SMILES
9300 nM	CC(C)(C)n1cc2c(n1)C(=O)CC1(CCN(C(=O)c3cc(-c4ccc(Br)cc4)nc4ccccc34)CC1)O2
1880 nM	Cc1ccccc1-c1cc(C(=O)N2CCC3(CC2)CC(=O)c2nn(C(C)(C)C)cc2O3)c2ccccc2n1
1940 nM	CC(C)(C)n1cc2c(n1)C(=O)CC1(CCN(C(=O)c3cc(-c4ccccc4)nc4ccccc34)CC1)O2
> 10000 nM	Cc1cc(C(=O)N2CCC3(CC2)CC(=O)c2nn(C(C)(C)C)cc2O3)c2ccccc2n1
> 10000 nM	CC(C)(C)n1cc2c(n1)C(=O)CC1(CCN(C(=O)c3cc(N4CCNCC4)nc4ccccc34)CC1)O2
> 10000 nM	COc1cc(C(=O)N2CCC3(CC2)CC(=O)c2nn(C(C)(C)C)cc2O3)c2ccccc2n1
> 10000 nM	CN1CCN(c2cc(C(=O)N3CCC4(CC3)CC(=O)c3nn(C(C)(C)C)cc3O4)c3ccccc3n2)CC1

Target: T1, Acetyl-CoA carboxylase 1
Test: Inhibition of recombinant human C-terminal His-tagged ACC1 (1 to 2383 residues) expressed in baculovirus infected Sf9 insect cells at 5 uM preincubated for 15 mins followed by substrate addition and measured after 60 mins by ADP-glo luminescence assay relative to control
Conditions: not given

SMILES	inhibition
CC(C)(C)n1cc2c(n1)C(=O)CC1(CCN(C(=O)c3ccc4[nH]ncc4c3)CC1)O2	101%
COc1ccc(-c2cc(C(=O)N3CCC4(CC3)CC(=O)c3nn(C(C)(C)C)cc3O4)c3ccccc3n2)cc1OC	102%
CN(C)c1ccc(-c2cc(C(=O)N3CCC4(CC3)CC(=O)c3nn(C(C)(C)C)cc3O4)c3ccccc3n2)cc1	99.6%

Continued, values first:

inhibition	SMILES
102%	CC(C)(C)n1cc2c(n1)C(=O)CC1(CCN(C(=O)c3cc(-c4ccc(Br)cc4)nc4ccccc34)CC1)O2
95.5%	Cc1ccccc1-c1cc(C(=O)N2CCC3(CC2)CC(=O)c2nn(C(C)(C)C)cc2O3)c2ccccc2n1
101%	CC(C)(C)n1cc2c(n1)C(=O)CC1(CCN(C(=O)c3cc(-c4ccccc4)nc4ccccc34)CC1)O2
93.6%	Cc1cc(C(=O)N2CCC3(CC2)CC(=O)c2nn(C(C)(C)C)cc2O3)c2ccccc2n1
97.6%	CC(C)(C)n1cc2c(n1)C(=O)CC1(CCN(C(=O)c3cc(N4CCNCC4)nc4ccccc34)CC1)O2
93.8%	COc1cc(C(=O)N2CCC3(CC2)CC(=O)c2nn(C(C)(C)C)cc2O3)c2ccccc2n1
97.4%	CN1CCN(c2cc(C(=O)N3CCC4(CC3)CC(=O)c3nn(C(C)(C)C)cc3O4)c3ccccc3n2)CC1

Target: T1, Acetyl-CoA carboxylase 1
Test: Inhibition of recombinant human C-terminal His-tagged ACC1 (1 to 2383 residues) expressed in baculovirus infected Sf9 insect cells preincubated for 15 mins followed by substrate addition and measured after 60 mins by ADP-glo luminescence assay
Conditions: not given
Method in brief: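 Recombinant ACC1 in assay buffer preincubated with inhibitor in DMSO for 15 min at room temperature. Reaction started with substrate mixture and run 60 min at room temperature. Stopped with ADP-Glo reagent for 40 min, then detection reagent for 40 min to convert ADP to ATP, read by luminescence. Mean of two independent experiments.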

SMILES	IC50
COc1ccccc1[C@H](Cn1c(=O)n(C(C)(C)C(=O)O)c(=O)c2c(C)c(-c3ncco3)sc21)OC1CCOCC1 [FIRSOCOSTAT]	4.34 nM
COc1ccc(-c2cc(C(=O)N3CCC4(CC3)CC(=O)c3nn(C(C)(C)C)cc3O4)c3ccccc3n2)cc1OC	3.57 nM
CN(C)c1ccc(-c2cc(C(=O)N3CCC4(CC3)CC(=O)c3nn(C(C)(C)C)cc3O4)c3ccccc3n2)cc1	2.72 nM

Continued, values first:

IC50	SMILES
5.67 nM	CC(C)(C)n1cc2c(n1)C(=O)CC1(CCN(C(=O)c3cc(-c4ccc(Br)cc4)nc4ccccc34)CC1)O2
> 100 nM	Cc1ccccc1-c1cc(C(=O)N2CCC3(CC2)CC(=O)c2nn(C(C)(C)C)cc2O3)c2ccccc2n1
6 nM	CC(C)(C)n1cc2c(n1)C(=O)CC1(CCN(C(=O)c3cc(-c4ccccc4)nc4ccccc34)CC1)O2
> 20 nM	Cc1cc(C(=O)N2CCC3(CC2)CC(=O)c2nn(C(C)(C)C)cc2O3)c2ccccc2n1
> 20 nM	CC(C)(C)n1cc2c(n1)C(=O)CC1(CCN(C(=O)c3cc(N4CCNCC4)nc4ccccc34)CC1)O2
> 100 nM	COc1cc(C(=O)N2CCC3(CC2)CC(=O)c2nn(C(C)(C)C)cc2O3)c2ccccc2n1
> 20 nM	CN1CCN(c2cc(C(=O)N3CCC4(CC3)CC(=O)c3nn(C(C)(C)C)cc3O4)c3ccccc3n2)CC1
